Active and inactive are the calls of the source.
Assays:
[1] = test system: Rattus norvegicus; test: Antiarthritic activity in Wistar rat type-2 collagen-induced arthritis model assessed as reduction in serum anti-type-2 collagen IgG level at 15 mg/kg, ig via gavage administered 10 consecutive days starting from day 20 post type-2 collagen injection by ELISA method; format: functional, organism-based
Outline: (§1)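 CIA Wistar rats (chicken CII in BCG/IFA emulsion, intradermal twice 7 d apart) gavaged daily for 10 d from day 20. Serum collected after treatment; anti-CII IgG quantified with a rat anti-CII antibody ELISA kit. n = 10 per group; one-way ANOVA with Student−Newman−Keuls.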

[2] = test system: Rattus norvegicus; test: (§2) Antiarthritic activity in Wistar rat type-2 collagen-induced arthritis model assessed as reduction in bone degeneration at 15 mg/kg, ig via gavage administered 10 consecutive days starting from day 20 post type-2 collagen injection by hematoxylin and eosin staining based light microscopy; format: functional, organism-based
Outline: (§3)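 CIA in male Wistar rats (chicken CII emulsion, two intradermal injections 7 d apart); daily gavage for 10 d from day 20. After treatment, hind limbs X-rayed. Left hind paw joints fixed in 10% formalin, decalcified in 10% EDTA for 28 d at 4 °C, paraffin-embedded, sectioned at 5 μm, H&E-stained and examined by light microscopy at 100×.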

[3] = test system: Rattus norvegicus; test: Antiarthritic activity in Wistar rat type-2 collagen-induced arthritis model assessed as reduction in bone degradation at 0.6 to 15 mg/kg, ig via gavage administered 10 consecutive days starting from day 20 post type-2 collagen injection by X-ray method; format: functional, organism-based; outline: as §3
[4] = test system: Rattus norvegicus; test: Antiarthritic activity in Lewis rat Freund's adjuvant-induced arthritis model assessed as change in thymus weight at 0.6 to 15 mg/kg, ig administered through gavage pretreated for 1 hr followed by adjuvant challenge subsequent treatment for 9 days measured alternate days up to 24 days post dose; format: functional, organism-based
Outline: (§4)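 Female Lewis rats (8 weeks old, 120−140 g) given a single intradermal injection of 0.1 mL CFA (10 mg heat-killed M. tuberculosis per 1 mL paraffin oil) into the right hind paw. Oral gavage in sterile saline 1 h before induction, then daily for the next 9 d. Sacrifice by exsanguination under deep anesthesia 24 d after adjuvant. Spleen, liver and thymus weighed and corrected for body weight (g/100 g). n = 10; one-way ANOVA with Student−Newman−Keuls.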

[5] = test system: Rattus norvegicus; test: Antiarthritic activity in Wistar rat type-2 collagen-induced arthritis model assessed as reduction in joint tissue TNF-alpha level at 15 mg/kg, ig via gavage administered 10 consecutive days starting from day 20 post type-2 collagen injection by ELISA method; format: functional, organism-based
Outline: (§5)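 CIA Wistar rats dosed by gavage daily for 10 d from day 20 post first CII injection. Trunk blood serum stored at −70 °C. Right hind paw joint tissue homogenized at 200 mg/mL in PBS with 50 U/mL aprotinin, then centrifuged at 3000 rpm for 20 min at 4 °C. IL-1β and TNF-α quantified by ELISA kits in serum and supernatant. n = 10; one-way ANOVA with SNK.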

[6] = test system: Rattus norvegicus; test: Antiarthritic activity in Wistar rat type-2 collagen-induced arthritis model assessed as reduction in IL-1beta mRNA expression at 15 mg/kg, ig via gavage administered 10 consecutive days starting from day 20 post type-2 collagen injection by qPCR analysis; format: functional, organism-based
Outline: (§6)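 Male Wistar rats (7 weeks old) given chicken CII (2 mg/mL in 0.1 M acetic acid) emulsified 1:1 in BCG/IFA adjuvant, two intradermal 0.3 mL injections 7 d apart. Gavage in saline daily for 10 d from day 20. Total RNA from ankle synovial tissue homogenate, reverse transcribed, qPCR in triplicate. Fold change vs blank control by 2−ΔΔCt.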

[7] = test system: Rattus norvegicus; test: (§7) Antiarthritic activity in Lewis rat Freund's adjuvant-induced arthritis model assessed as reduction in arthritis index score at 15 mg/kg, ig administered through gavage pretreated for 1 hr followed by adjuvant challenge subsequent treatment for 9 days measured alternate days up to 24 days post dose; format: functional, organism-based
Outline: (§8)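 Female Lewis rats (8 weeks old) given a single intradermal injection of 0.1 mL CFA (heat-killed M. tuberculosis in paraffin oil) into the right hind paw. Gavage dosing in sterile saline 1 h before induction and daily for 9 d. Arthritis index scored (the paper reports the 18 d reading). n = 10 per group; Kruskal−Wallis with Dunn's test.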

[8] = test system: Rattus norvegicus; test: Antiarthritic activity in Wistar rat type-2 collagen-induced arthritis model assessed as reduction in serum anti-type-2 collagen IgG level at 3 mg/kg, ig via gavage administered 10 consecutive days starting from day 20 post type-2 collagen injection by ELISA method; format: functional, organism-based; outline: as §1
[9] = test system: Rattus norvegicus; test: Antiarthritic activity in Wistar rat type-2 collagen-induced arthritis model assessed as reduction in bone erosion at 0.6 to 15 mg/kg, ig via gavage administered 10 consecutive days starting from day 20 post type-2 collagen injection by X-ray method; format: functional, organism-based; outline: as §3
[10] = test system: Rattus norvegicus; test: (§9) Antiarthritic activity in ig dosed Lewis rat Freund's adjuvant-induced arthritis model assessed as reduction in mechanical allodynia in ipsilateral hind paw administered through gavage pretreated for 1 hr followed by adjuvant challenge and subsequent treatment for 9 days measured alternate days up to 24 days post dose; format: functional, organism-based
Outline: (§10)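 Lewis rats with CFA-induced arthritis (0.1 mL intradermal, right hind paw), gavaged 1 h before induction and daily for 9 d. Mechanical withdrawal threshold measured 1 h after dosing. Rats habituated 30 min in individual cubicles; von Frey filament applied upward to the centre of each hind paw until withdrawal, maximum 55 g. Repeated twice at 10 min intervals; ipsilateral and contralateral paws recorded separately. n = 10; two-way ANOVA.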

[11] = test system: Rattus norvegicus; test: Antiarthritic activity in Lewis rat Freund's adjuvant-induced arthritis model assessed as change in spleen weight at 0.6 to 15 mg/kg, ig administered through gavage pretreated for 1 hr followed by adjuvant challenge subsequent treatment for 9 days measured alternate days up to 24 days post dose; format: functional, organism-based; outline: as §4
[12] = test system: Rattus norvegicus; test: Antiarthritic activity in Wistar rat type-2 collagen-induced arthritis model assessed as reduction in serum TNF-alpha level at 15 mg/kg, ig via gavage administered 10 consecutive days starting from day 20 post type-2 collagen injection by ELISA method; format: functional, organism-based; outline: as §5
[13] = test system: Rattus norvegicus; test: Antiarthritic activity in Wistar rat type-2 collagen-induced arthritis model assessed as reduction in serum anti-type-2 collagen IgG level at 0.6 mg/kg, ig via gavage administered 10 consecutive days starting from day 20 post type-2 collagen injection by ELISA method; format: functional, organism-based; outline: as §1
[14] = Toxicity in ig dosed Wistar rat measured 30 mins after administration via gavage at 4 h intervals during first 24 hrs and twice a day thereafter over the next 13 days; format: organism-based; conditions: in vivo, po
Outline: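 OECD 425 up-and-down procedure in ten 7-week-old male Wistar rats, fasted overnight. Single gavage dose at 10 mL/kg, starting at 300 mg/kg with a progression factor of 1/0.75. Survival checked at 30 min, every 4 h for 24 h, then twice daily for 13 d. LD50 reported with a 95% confidence interval.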

[15] = test system: Rattus norvegicus; test: Antiarthritic activity in Wistar rat type-2 collagen-induced arthritis model assessed as reduction in joint tissue IL-1beta level at 15 mg/kg, ig via gavage administered 10 consecutive days starting from day 20 post type-2 collagen injection by ELISA method; format: functional, organism-based; outline: as §5
[16] = test system: Rattus norvegicus; test: as §7, with “0.6” for “15”, “challenge and” for “challenge”; format: functional, organism-based; outline: as §8
[17] = test system: Rattus norvegicus; test: Antiarthritic activity in Wistar rat type-2 collagen-induced arthritis model assessed as reduction in TNF-alpha mRNA expression at 15 mg/kg, ig via gavage administered 10 consecutive days starting from day 20 post type-2 collagen injection by qPCR analysis; format: functional, organism-based; outline: as §6
[18] = test system: Rattus norvegicus; test: Antiarthritic activity in Wistar rat type-2 collagen-induced arthritis model assessed as reduction in mechanical allodynia administered as ig via gavage for 10 consecutive days starting from day 20 post type-2 collagen injection; format: functional
Outline: (§11)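 Male Wistar rats (7 weeks old) immunized with chicken CII in CFA/IFA, two intradermal 0.3 mL injections 7 d apart. Oral gavage in saline for 10 consecutive days starting day 20. Evaluation at baseline, predosing, and on alternate days thereafter: arthritis score; plethysmometer volume averaged over both hind paws; von Frey threshold 1 h post-dose (max 55 g, two repeats 10 min apart). n = 10.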

[19] = test system: Rattus norvegicus; test: Antiarthritic activity in Wistar rat type-2 collagen-induced arthritis model assessed as reduction in arthritis index score administered as ig via gavage for 10 consecutive days starting from day 20 post type-2 collagen injection; format: functional; outline: as §11
[20] = test system: Rattus norvegicus; test: Antiarthritic activity in Lewis rat Freund's adjuvant-induced arthritis model assessed as reduction in arthritis index score at 3 mg/kg, ig administered through gavage pretreated for 1 hr followed by adjuvant challenge subsequent treatment for 9 days measured alternate days up to 24 days post dose; format: functional, organism-based; outline: as §8
[21] = test system: Rattus norvegicus; test: as §9, with “in” for “in ig dosed”, “contralateral” for “ipsilateral”, “paw at 0.6 to 15 mg/kg, ig” for “paw”; format: functional, organism-based; outline: as §10
[22] = test system: Rattus norvegicus; test: Antiarthritic activity in Wistar rat type-2 collagen-induced arthritis model assessed as reduction in serum IL-1beta level at 3 to 15 mg/kg, ig via gavage administered 10 consecutive days starting from day 20 post type-2 collagen injection by ELISA method; format: functional, organism-based; outline: as §5
[23] = test system: Rattus norvegicus; test: Antiarthritic activity in Wistar rat type-2 collagen-induced arthritis model assessed as reduction in cartilage space narrowing at 0.6 to 15 mg/kg, ig via gavage administered 10 consecutive days starting from day 20 post type-2 collagen injection by X-ray method; format: functional, organism-based; outline: as §3
[24] = test system: Rattus norvegicus; test: Antiarthritic activity in Lewis rat Freund's adjuvant-induced arthritis model assessed as change in liver weight at 0.6 to 15 mg/kg, ig administered through gavage pretreated for 1 hr followed by adjuvant challenge subsequent treatment for 9 days measured alternate days up to 24 days post dose; format: functional, organism-based; outline: as §4
[25] = test system: Rattus norvegicus; test: as §2, with “cartilage” for “bone”, “degeneration in joints” for “degeneration”; format: functional, organism-based; outline: as §3
[26] = test system: Rattus norvegicus; test: as §7, with “hind paw volume” for “arthritis index score”, “2.5” for “15”, “dose by plethysmometer” for “dose”; format: functional, organism-based
Outline: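 Lewis rat AIA (female, 8 weeks; 0.1 mL CFA intradermally into right hind paw), dosed by gavage 1 h pre-induction then daily for 9 d. Plethysmometer volumes of injected (ipsilateral) and uninjected (contralateral) hind paws recorded separately. Two-way ANOVA with Dunnett's T3 test; n = 10/group.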

[27] = test system: Rattus norvegicus; test: (§12) Antiarthritic activity in Lewis rat Freund's adjuvant-induced arthritis model assessed as reduction in arthritis index score at 2.5 mg/kg, ig administered through gavage pretreated for 1 hr followed by adjuvant challenge subsequent treatment for 9 days measured alternate days up to 24 days post dose; format: functional, organism-based
Outline: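 AIA induced in female 8-week-old Lewis rats by one intradermal 0.1 mL CFA injection (10 mg heat-killed M. tuberculosis per mL paraffin oil) into right hind paw; controls received paraffin oil–water emulsion. Daily intragastric dosing from 1 h before induction through 9 d. Arthritis index scored; Kruskal–Wallis with Dunn's test; n = 10/group.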

[28] = test system: Rattus norvegicus; test: as §12, with “mechanical withdrawal threshold” for “arthritis index score”; format: functional, organism-based
Outline: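 Mechanical withdrawal threshold in Lewis AIA rats (right-paw CFA, gavage dosing 1 h pre-induction and daily 9 d), tested 1 h after dosing: 30 min habituation in individual cubicles, von Frey filament applied upward to mid-paw until withdrawal, 55 g cut-off, repeated twice at 10 min intervals; ipsilateral and contralateral paws recorded separately; n = 10.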

## C=C[C@@]12CN(C)[C@H]3C[C@]14C(=Nc1ccccc14)[C@H]1C[C@@H]2[C@@H]3CO1
[1]
  Activity: Active
[2]
  Activity: Active
[3]
  Activity: Active
[4]
  Activity: Active
[5]
  Activity: Active
[6]
  Activity: Active
[7]
  Activity: Active
[8]
  Activity: Active
[9]
  Activity: Active
[10]
  Activity: Dose-dependent effect
[11]
  Activity: inactive
[12]
  Activity: Active
[13]
  Activity: inactive
[14]
  LD50 at 14 days: 300 mg/kg
[15]
  Activity: Active
[16]
  Activity: Active
[17]
  Activity: Active
[18]
  Activity: Dose-dependent effect
[19]
  Activity: Dose-dependent effect
[20]
  Activity: Active
[21]
  Activity: inactive
[22]
  Activity: Active
[23]
  Activity: Active
[24]
  Activity: Active
[25]
  Activity: Active

## COc1ccc2c(c1)c(CC(=O)O)c(C)n2C(=O)c1ccc(Cl)cc1
[26]
  Activity: Active
[27]
  Activity: Active
[28]
  Activity: Active

— ChEMBL document CHEMBL4041468, “Effects of Koumine on Adjuvant- and Collagen-Induced Arthritis in Rats” (J Nat Prod, 2016)
